The subject of one series is Mus musculus. Put plainly: Inhibition of liver SCD1 activity in po dosed db/db mouse assessed as reduction in conversion of [14C]stearic acid to [14C]oleic acid. In kind it is functional. The conditions noted are these: read-out: ID50 (the source's name). An outline of the steps:
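Seven-week-old male db/db mice dosed by oral gavage 2 h before i.p. [14C]stearate (100 µCi/kg in saline with 2% BSA). Livers harvested 1 h later and homogenized in cold PBS. Saponified homogenate analyzed by AgNO3-TLC for the [14C]oleate/[14C]stearate ratio. ID50 is the dose giving 50% inhibition.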

For a further series, the target named is T1, Acyl-CoA desaturase 1 (Mus musculus, UniProt P13516).
T1 sequence (P13516 whole entry): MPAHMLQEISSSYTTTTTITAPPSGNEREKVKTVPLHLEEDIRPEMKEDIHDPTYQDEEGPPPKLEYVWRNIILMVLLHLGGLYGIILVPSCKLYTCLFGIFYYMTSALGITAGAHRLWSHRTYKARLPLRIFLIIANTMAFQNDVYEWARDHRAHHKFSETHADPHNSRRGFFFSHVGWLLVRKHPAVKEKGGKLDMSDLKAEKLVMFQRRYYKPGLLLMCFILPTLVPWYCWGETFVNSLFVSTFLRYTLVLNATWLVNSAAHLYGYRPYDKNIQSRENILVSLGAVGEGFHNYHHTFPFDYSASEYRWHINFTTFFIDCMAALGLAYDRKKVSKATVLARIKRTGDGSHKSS
Put plainly: Inhibition of SCD1 in mouse microsome assessed as reduction in conversion of [14C]stearic acid to [14C]oleic acid after 30 mins. The series is classed as microsomes.

Series [1] addresses T2, Stearoyl-CoA desaturase (Homo sapiens, UniProt O00767).
T2 sequence (O00767 whole entry): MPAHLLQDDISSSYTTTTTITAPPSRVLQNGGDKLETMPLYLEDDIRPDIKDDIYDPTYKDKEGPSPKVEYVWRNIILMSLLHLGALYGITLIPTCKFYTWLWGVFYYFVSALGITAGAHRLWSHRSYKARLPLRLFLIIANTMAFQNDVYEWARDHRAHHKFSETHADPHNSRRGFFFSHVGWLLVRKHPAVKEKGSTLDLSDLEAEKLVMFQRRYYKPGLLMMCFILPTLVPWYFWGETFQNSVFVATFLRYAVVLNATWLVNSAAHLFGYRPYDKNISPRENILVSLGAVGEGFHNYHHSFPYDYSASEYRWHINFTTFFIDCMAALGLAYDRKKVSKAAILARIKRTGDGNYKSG
Put plainly: Inhibition of human SCD1 expressed in HEK293A cells assessed as reduction in conversion of [14C]stearic acid to [14C]oleic acid after 30 mins. In kind it is cell-based, HEK293-A. The method, boiled down:
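293A cells stably expressing human SCD1 (G418-selected) grown to confluence in DMEM + 10% FBS. Cells preincubated with compound 30 min, then given 0.1 µCi [14C]stearate for 4 h. Lipids saponified in KOH, separated by AgNO3-TLC, and the [14C]oleate/[14C]stearate ratio used as activity. IC50 derived from this read-out.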

Series [2] addresses T2, Stearoyl-CoA desaturase. Kind of series: Inhibition of SCD1 in HEK293A cell microsomes assessed as reduction in conversion of [14C]stearic acid to [14C]oleic acid after 30 mins. On the set-up: species or system HEK293-A, Microsome.
The nature of series [3]: Aqueous solubility of the compound at acidic JP-1 solution of pH 1.2 by HPLC analysis. In kind it is physicochemical. The method, boiled down:
(§1)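 Solubility measured in purchased aqueous acidic JP-1 (pH 1.2) or neutral JP-2 (pH 6.8) media. Samples analyzed by HPLC, with UV peak area compared to a calibration standard of 250 µM compound in CH3CN/water 1:1. Means of at least two experiments.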

A short description of series [4]: Aqueous solubility of the compound at neutral JP-2 solution of pH 6.8 by HPLC analysis. The series is classed as physicochemical. The method, boiled down:
as §1

Series [5] concerns the target T2, Stearoyl-CoA desaturase. Put plainly: Inhibition of human SCD1. The method, boiled down:
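Microsomes from 293A cells as the human SCD1 source, preincubated with compound for 10 min at room temperature. Reaction run 60 min at 37 °C in pH 7.4 phosphate buffer with ATP 1 mM, NADH 1.25 mM, CoA and [14C] stearate. Product saponified and separated on AgNO3-TLC. Activity is the [14C] oleate/stearate ratio. IC50 by linear regression; mean of ≥2 experiments.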

In brackets after ≈: the same amount, converted by molar mass.

What is called IC50 is the concentration needed to halve the response being measured. As usually defined, the solubility is the concentration that dissolves in the medium under given conditions. Higher therefore signals a readily soluble substance.

On to `c1ccc2c(c1)CCC1(CCN(c3ccc(-c4nnc(Cc5ccncc5)o4)nn3)CC1)O2`, for which the ED50 in the series on Mus musculus was found to be 7 mg/kg. The results for the IC50 at Acyl-CoA desaturase 1, on Stearoyl-CoA desaturase [1] and on Stearoyl-CoA desaturase [2] were 4 nM, 7 nM and 6 nM, respectively.

With `FC(F)(F)c1cccc2c1CCC1(CCN(c3ccc(-c4nnc(Cc5cccnc5)o4)nn3)CC1)O2`, the figures for the solubility in series [3] and in series [4] were 88 µM (≈ 44.7 µg/mL) and less than 0.5 µM, respectively. Further, the ED50 in the series with Mus musculus was 0.4 mg/kg. Besides, the results for the IC50 at Acyl-CoA desaturase 1, against Stearoyl-CoA desaturase [5] and on Stearoyl-CoA desaturase [2] were 0.06 nM, 0.03 nM and 0.03 nM, respectively.

For `O=C(NCCc1cccnc1)c1ccc(N2CCC3(CCc4ccccc4O3)CC2)nn1`, the ED50 in the series on Mus musculus is 5 mg/kg. For the same molecule, the IC50 is 10 nM at Acyl-CoA desaturase 1, 76 nM at Stearoyl-CoA desaturase [1] and 27 nM at Stearoyl-CoA desaturase [2].

As for `c1ccc(Cc2nnc(-c3ccc(N4CCC5(CCc6ccccc6O5)CC4)nn3)o2)nc1`, the ED50 in the series on Mus musculus was 6 mg/kg. The values for the half-maximal inhibitory concentration (IC50) at Acyl-CoA desaturase 1, at Stearoyl-CoA desaturase [1] and at Stearoyl-CoA desaturase [2] were 3 nM, 9 nM and 4 nM, respectively.

On to `Fc1ccc(F)c2c1CCC1(CCN(c3ccc(-c4nnc(Cc5cccnc5)o4)nn3)CC1)O2`, for which the ED50 in the series on Mus musculus is less than 2 mg/kg. Further, the IC50 was 0.5 nM at Acyl-CoA desaturase 1, 1 nM on Stearoyl-CoA desaturase [1] and 0.1 nM on Stearoyl-CoA desaturase [2].
